Calls of active or inactive are those of the source. The calls are words filed in the database; no cut-off is given here.
Legend:
[1] = target: Aldo-keto reductase family 1 member B1 (Bos taurus) (UniProt P16116); experiment: Inhibition of aldose reductase in partially purified bovine lens preparation at 10e-6 M.
Method in brief: (§1)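 Aldose reductase partially purified from bovine lens, with the final chromatographic step of the earlier preparation omitted. Assay run in duplicate with test compound at 1 × 10^-6 M or 1 × 10^-7 M. Reported as % inhibition of enzymatic activity.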

Rattus norvegicus [2] = experiment: In vivo inhibition of galactitol accumulation in the sciatic nerves of rat at a dose of 100 mg/kg/day; format: functional; conditions: Sciatic nerve
Rattus norvegicus [3] = experiment: In vivo inhibition of galactitol accumulation in the sciatic nerves of rat at a dose of 26 mg/kg/day; format: functional; conditions: Sciatic nerve
Rattus norvegicus [4] = experiment: In vivo inhibition of galactitol accumulation in the diaphragm of rat. at a dose of 100 mg/kg/day; format: functional
Rattus norvegicus [5] = experiment: […] inhibition of sorbitol accumulation in rat sciatic nerves at 5*10e-6 M concentration; format: functional, Sciatic nerve; conditions: in the assay text read “In vitro” for “In vivo”
Method in brief: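 Sciatic nerves from male Sprague-Dawley rats (200–250 g), removed after CO2 euthanasia, incubated ex vivo for 3 h at 37 °C under 95% air/5% CO2 in Hank's salts buffer, pH 7.4, with 50 mM glucose and 5 × 10^-6 M test compound. Triplicate incubations; nerve sorbitol measured in duplicate by spectrofluorometric assay. Reported as % inhibition of sorbitol accumulation.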

Rattus norvegicus [6] = experiment: In vivo inhibition of galactitol accumulation in the diaphragm of rat. at a dose of 26 mg/kg/day; format: functional
[7] = target: Aldo-keto reductase family 1 member B1 (Bos taurus) (UniProt P16116); experiment: Inhibition of aldose reductase in partially purified bovine lens preparation at 10e-7 M concentration; method in brief: as §1
Rattus norvegicus [8] = experiment: In vivo inhibition of sorbitol accumulation in rat sciatic nerves at 5*10e-5 M concentration; format: functional, Sciatic nerve; conditions: in the assay text read “In vitro” for “In vivo”
Method in brief: (§2)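 Sciatic nerves were taken from male Sprague-Dawley rats (200–250 g) after CO2 euthanasia. Nerves were incubated 3 h at 37 °C under 95% air/5% CO2 in Hank's salts buffer, pH 7.4, with 50 mM glucose and (0–5)×10^-5 M compound, in triplicate. Nerve sorbitol was measured spectrofluorometrically in duplicate, and the read-out was % inhibition of sorbitol accumulation.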

[9] = target: Aldo-keto reductase family 1 member B1 (Bos taurus) (UniProt P16116); experiment: […] inhibition of aldose reductase in partially purified bovine lens preparation at 10e-6 M concentration
Method in brief: (§3)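 Enzyme partially purified from bovine lens by a published method, with the final chromatographic step omitted. Test compound was added at 1×10^-6 or 1×10^-7 M. Assays were run in duplicate, and the read-out was % inhibition of enzymatic activity.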

[10] = target: Aldo-keto reductase family 1 member B1 (Bos taurus) (UniProt P16116); experiment: […] inhibition of aldose reductase in partially purified bovine lens preparation at 10e-7 M concentration; method in brief: as §3
Rattus norvegicus [11] = experiment: In vivo inhibition of galactitol accumulation in the diaphragm of rat. at a dose of 56 mg/kg/day; NS=not significant; format: functional, organism-based
Rattus norvegicus [12] = experiment: In vivo inhibition of galactitol accumulation in the sciatic nerves of rat at a dose of 56 mg/kg/day; NS=not significant; format: functional, organism-based; conditions: Sciatic nerve
Rattus norvegicus [13] = experiment: […] inhibition of sorbitol accumulation in rat sciatic nerves at 10e-5 M concentration; format: functional, Sciatic nerve; method in brief: as §2
Rattus norvegicus [14] = experiment: In vivo inhibition of galactitol accumulation in the diaphragm of rat vat a dose of 6 mg/kg/day; format: functional
Rattus norvegicus [15] = experiment: In vivo inhibition of galactitol accumulation in the sciatic nerves of rat at a dose of 6 mg/kg/day; format: functional; conditions: Sciatic nerve
Rattus norvegicus [16] = experiment: […] inhibition of sorbitol accumulation in rat sciatic nerves at 10e-6 M concentration; NS=not significant; format: functional; conditions: Sciatic nerve; method in brief: as §2
Rattus norvegicus [17] = experiment: In vivo inhibition of galactitol accumulation in the diaphragm of rat at a dose of 48 mg/kg/day; format: functional
Rattus norvegicus [18] = experiment: In vivo inhibition of galactitol accumulation in the diaphragm of rat. at a dose of 50 mg/kg/day; NS=not significant; format: functional, organism-based
Rattus norvegicus [19] = experiment: In vivo inhibition of galactitol accumulation in the sciatic nerves of rat at a dose of 50 mg/kg/day; NS=not significant; format: functional, organism-based; conditions: Sciatic nerve
Rattus norvegicus [20] = experiment: In vivo inhibition of sorbitol accumulation in rat sciatic nerves at 10e-6 M concentration; format: functional, Sciatic nerve; method in brief: as §2
Rattus norvegicus [21] = experiment: In vivo inhibition of galactitol accumulation in the diaphragm of rat at a dose of 4 mg/kg/day; format: functional
Rattus norvegicus [22] = experiment: In vivo inhibition of galactitol accumulation in the sciatic nerves of rat at a dose of 4 mg/kg/day; format: functional; conditions: Sciatic nerve
Rattus norvegicus [23] = experiment: In vivo inhibition of galactitol accumulation in the diaphragm of ratat a dose of 75 mg/kg/day; format: functional
Rattus norvegicus [24] = experiment: In vivo inhibition of galactitol accumulation in the sciatic nerves of rat at a dose of 25 mg/kg/day; format: functional; conditions: Sciatic nerve
Rattus norvegicus [25] = experiment: In vivo inhibition of galactitol accumulation in the diaphragm of rat. at a dose of 25 mg/kg/day; NS =not significant; format: functional, organism-based
Rattus norvegicus [26] = experiment: In vivo inhibition of galactitol accumulation in the sciatic nerves of rat at a dose of 75 mg/kg/day; format: functional; conditions: Sciatic nerve
Rattus norvegicus [27] = experiment: In vivo inhibition of galactitol accumulation in the sciatic nerves of ratat a dose of 51 mg/kg/day; NS=not significant; format: functional, organism-based; conditions: Sciatic nerve
Rattus norvegicus [28] = experiment: In vivo inhibition of galactitol accumulation in the diaphragm of rat at a dose of 51 mg/kg/day; format: functional
Rattus norvegicus [29] = experiment: In vivo inhibition of galactitol accumulation in the diaphragm of rat at a dose of 57 mg/kg/day; format: functional
Rattus norvegicus [30] = experiment: In vivo inhibition of galactitol accumulation in the diaphragm of rat at a dose of 97 mg/kg/day; format: functional
Rattus norvegicus [31] = experiment: In vivo inhibition of galactitol accumulation in the sciatic nerves of rat at a dose of 57 mg/kg/day; format: functional; conditions: Sciatic nerve
Rattus norvegicus [32] = experiment: In vivo inhibition of galactitol accumulation in the sciatic nerves of rat at a dose of 97 mg/kg/day; format: functional; conditions: Sciatic nerve

| Compound | inhibition [1] | Inhibition (Rattus norvegicus [5]) | inhibition [7] | Inhibition (Rattus norvegicus [8]) | Inhibition (Rattus norvegicus [13]) | Inhibition (Rattus norvegicus [20]) | also measured |
| --- | --- | --- | --- | --- | --- | --- | --- |
| COc1ccc2c(/C(=N/C#N)N(C)CC(=O)O)cccc2c1C(F)(F)F | 81% | 70% | 80% | 81% | – | – | inhibition in vivo at 100 mg/kg/day (Rattus norvegicus [2]): 61%; inhibition in vivo at 26 mg/kg/day (Rattus norvegicus [3]): 30%; inhibition in vivo at 100 mg/kg/day (Rattus norvegicus [4]): 72%; inhibition in vivo at 26 mg/kg/day (Rattus norvegicus [6]): 44% |
| COc1ccc2c(/C(=N/S(=O)(=O)C(F)(F)F)N(C)CC(=O)O)cccc2c1C(F)(F)F | – | 36% | – | 71% | – | – | inhibition [9]: 94%; inhibition [10]: 69%; inhibition (Rattus norvegicus [11]): inactive; inhibition (Rattus norvegicus [12]): inactive |
| COc1ccc2c(C(=S)N(C)CC(=O)O)cccc2c1C(F)(F)F [TOLRESTAT] | – | 76% | – | – | 82% | – | inhibition in vivo at 6 mg/kg/day (Rattus norvegicus [14]): 80%; inhibition in vivo at 6 mg/kg/day (Rattus norvegicus [15]): 53% |
| COC(=O)N(CC(=O)O)C(=O)c1cccc2c(C(F)(F)F)c(OC)ccc12 | 97% | – | 82% | – | 58% | – | inhibition (Rattus norvegicus [16]): inactive; inhibition in vivo at 48 mg/kg/day (Rattus norvegicus [17]): 54% |
| COc1ccc2c(C(=O)N(CC(=O)O)C(=O)c3ccccc3)cccc2c1C(F)(F)F | 62% | – | 15% | – | 31% | 40% | inhibition (Rattus norvegicus [18]): inactive; inhibition (Rattus norvegicus [19]): inactive |
| O=C1NC(=O)[C@@]2(CCOc3ccc(F)cc32)N1 [SORBINIL] | 45% | 74% | 10% | – | 96% | 27% | inhibition in vivo at 4 mg/kg/day (Rattus norvegicus [21]): 69%; inhibition in vivo at 4 mg/kg/day (Rattus norvegicus [22]): 55% |
| COc1ccc2c(C(=O)N(C)CC(=O)O)cccc2c1C(F)(F)F | 86% | – | 57% | 89% | 74% | 27% | inhibition in vivo at 75 mg/kg/day (Rattus norvegicus [23]): 27%; inhibition in vivo at 25 mg/kg/day (Rattus norvegicus [24]): 33%; inhibition (Rattus norvegicus [25]): inactive; inhibition in vivo at 75 mg/kg/day (Rattus norvegicus [26]): 56% |
| COC(=O)N(CC(=O)O)C(=S)c1cccc2c(C(F)(F)F)c(OC)ccc12 | – | – | – | – | 61% | 36% | inhibition [9]: 88%; inhibition [10]: 29%; inhibition (Rattus norvegicus [27]): inactive; inhibition in vivo at 51 mg/kg/day (Rattus norvegicus [28]): 80% |
| CCOC(=O)N(CC(=O)O)C(=O)c1cccc2c(C(F)(F)F)c(OC)ccc12 | 98% | – | 81% | – | 88% | 51% | inhibition in vivo at 57 mg/kg/day (Rattus norvegicus [29]): 70%; inhibition in vivo at 97 mg/kg/day (Rattus norvegicus [30]): 83%; inhibition in vivo at 57 mg/kg/day (Rattus norvegicus [31]): 56%; inhibition in vivo at 97 mg/kg/day (Rattus norvegicus [32]): 90% |

Source: ChEMBL document CHEMBL1124370 (1989)
